High-throughput results (PubChem)
KCNQ1 block: inhibitors of human KCNQ1 potassium channel; CHO-K1 KCNQ1, FluxOR thallium flux fluorescence; hits give high values; AID 2642; 1.3% of 310,000 active; B-score at 10 µM; P51787;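 active means compounds whose thallium flux B-score, printed positive for inhibition, exceeds three library SD while starting fluorescence stays within three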;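 further: channel opened by potassium depolarization with thallium stimulus after 20 min compound exposure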
KCNQ1 pot: human KCNQ1 channel potentiation or activation; AID 2648; P51787; 0.35% of 310,000 active; CHO-K1 KCNQ1, thallium flux FluxOR fluorescence; hits give high values; B-score at 10 µM;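 active means fluorescence ratio B-score, a plate-corrected score, at least three library SD, with initial intensity B-score within 5 SD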
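Schedule – 37 °C overnight plating, 90-min dark dye load, 20-min compound pretreatment · System – stable KCNQ1 CHO-K1 line · Probe or stimulus – thallium- and potassium-containing depolarizing buffer · Measured by – kinetic FluxOR fluorescence, 10 s baseline plus 110 s post-stimulus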
hERG protect: shields human hERG channel from block by proarrhythmic agents; Q12809; activation (rescue from dofetilide block), less the hit threshold, % at 10 µM; 0.51% of 310,000 active; CHO-hERG, FluxOR thallium flux, dofetilide IC70 present;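 active means activation above the mean of controls blocked by dofetilide plus 5 SD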;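 further: thallium influx through hERG after potassium depolarization seen as dye fluorescence rise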
KCNK3 block: human KCNK3 channel inhibition, primary screen. B-score at 10 µM. 0.84% of 340,000 active. CHO-KCNK3 thallium flux, FluxOR fluorescence; hits give low values;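 active means B-score under library mean minus 4 SD, starting fluorescence ratio at most library mean plus 5 SD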;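 further: more negative B-score means stronger inhibition of thallium flux through KCNK3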
Kir21 inh: inhibitors of mouse Kir2.1 inward-rectifier potassium channel; HEK293-Kir2.1, FluxOR thallium flux fluorescence; hits give low values; B-score at 10 µM; 0.85% of 310,000 active;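 active means fluorescence ratio B-score at or below minus 3 SD of library scores, with starting-brightness B-score within 2 SD, cut at about -4.2 in these data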;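 further: channel flux triggered by added potassium and thallium sulfate stimulus; B-score of peak minus minimum fluorescence over baseline after thallium stimulus; more negative B-score means stronger Kir2.1 block with less thallium influx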
KCNK9 block: blocks the human KCNK9 two-pore domain potassium channel | Q9NPC2 | AID 488922 | 1.2% of 310,000 active | HEK293 KCNK9, FluxOR thallium flux fluorescence; hits give low values | B-score at 10 µM;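 active means ratio B-score over 3 SD below the library mean, with starting fluorescence within 5 SD of its mean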;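 further: negative B-score means less thallium flux so channel inhibition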
Target sequence (Q9NPC2 whole entry, looked up, the tested form may be a part): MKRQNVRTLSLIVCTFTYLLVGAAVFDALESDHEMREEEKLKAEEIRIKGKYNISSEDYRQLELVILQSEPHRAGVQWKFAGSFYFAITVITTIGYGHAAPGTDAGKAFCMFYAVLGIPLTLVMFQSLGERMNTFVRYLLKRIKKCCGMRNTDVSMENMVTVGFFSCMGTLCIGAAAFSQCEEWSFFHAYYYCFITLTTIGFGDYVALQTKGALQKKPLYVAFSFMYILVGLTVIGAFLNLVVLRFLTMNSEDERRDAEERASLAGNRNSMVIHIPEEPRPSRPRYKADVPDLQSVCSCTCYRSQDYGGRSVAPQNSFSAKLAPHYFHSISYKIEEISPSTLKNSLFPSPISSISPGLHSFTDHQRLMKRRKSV
KCNK9 block conf: human KCNK9 inhibitor confirmation; 43% of 4,900 active; AID 492992; shares compounds with KCNK9 block; inhibition, % at 10 µM; HEK293 KCNK9 cells, FluxOR thallium flux fluorescence;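 active means thallium signal inhibited by more than 5 SD of the compound-free buffer control wells, on both duplicate plates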;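 further: 0% = assay buffer control wells without compound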
Kir21 sel: mouse Kir2.1 off-target activity of KCNK9 modulators. Kir2.1 cells, FluxOR thallium flux fluorescence. 4% of 4,900 active. shares compounds with KCNK9 block. inhibition, % at 10 µM;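 active means thallium signal drop more than 5 SD beyond the mean of the no-compound control wells, seen in both duplicate plates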;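 further: signal is fluorescence rise after thallium addition divided by baseline fluorescence; plate controls were assay buffer only for no effect and full block by chlorpromazine control for full effect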
HEK293 Tl ctr: non-induced cell nonspecific activity of KCNK9 modulators; shares compounds with KCNK9 block; non-induced KCNK9-HEK293, FluxOR thallium flux; inhibition, % at 10 µM; 40% of 4,900 active; AID 492997;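 active means thallium signal drop beyond 5 SD of the untreated control mean, on both duplicate plates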;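 further: plate controls were buffer only IC0 wells for no effect and SID17386958 at its maximal inhibitory level for full effect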
An asterisk follows results filed as active. An excerpt weighted towards active compounds, which were near 3.7% of everything screened.

O=C(CCCN1C(=O)/C(=C\c2ccccc2)SC1=S)N1CCOCC1 was read as KCNK3 block inactive.
`COc1cccc(/C=N/NC(=O)c2csc(-n3nc(C)cc3C(F)(F)F)n2)c1` gave KCNQ1 block inactive, KCNQ1 pot inactive, hERG protect -3, KCNK3 block inactive, Kir21 inh 0.03, KCNK9 block -15*, KCNK9 block conf inactive, Kir21 sel inactive and HEK293 Tl ctr inactive.
Screening CCS(=O)(=O)C1=NN2C(=N)/C(=C\c3ccc(OS(=O)(=O)c4ccccc4)c(OC)c3)C(=O)N=C2S1 returned KCNQ1 block inactive, KCNQ1 pot inactive, hERG protect -30, Kir21 inh 0.88 and KCNK9 block inactive.
O=C(c1ccc(Cl)cc1)C1CCCN(C(=O)/C=C/c2ccccn2)C1 (stereo unspecified) was read as KCNQ1 block inactive, KCNQ1 pot inactive, hERG protect -9, KCNK3 block inactive, Kir21 inh 0.43, KCNK9 block inactive, KCNK9 block conf inactive, Kir21 sel inactive and HEK293 Tl ctr inactive.
Cc1cccc(N2CCN(C(=O)c3ccc4ccccc4c3)CC2C)c1 (stereo unspecified) was read as KCNK3 block inactive.
`CCOc1ccc(S(=O)(=O)N(C)CC(=O)NCc2ccc3c(c2)OCO3)cc1` gave KCNQ1 block inactive, KCNQ1 pot inactive, hERG protect -7, KCNK3 block inactive, Kir21 inh 0.02 and KCNK9 block inactive.
For CCN(Cc1ccccc1)Cc1nc(CCc2ccccc2)no1 the results were KCNQ1 block inactive, KCNQ1 pot inactive, hERG protect -15, KCNK3 block inactive, Kir21 inh 1.5 and KCNK9 block inactive.
For COc1cc(/C=C2\C(=N)N3N=CSC3=NC2=O)ccc1OS(=O)(=O)c1ccccc1[N+](=O)[O-] the results were KCNQ1 block inactive, KCNQ1 pot inactive, hERG protect -5, KCNK3 block inactive, Kir21 inh -0.21, KCNK9 block inactive, KCNK9 block conf inactive, Kir21 sel inactive and HEK293 Tl ctr inactive.
`Cc1cc(C(=O)COC(=O)CCC(=O)c2ccc3c(c2)OCCO3)c(C)n1Cc1ccco1` gave KCNQ1 block inactive, KCNQ1 pot inactive, hERG protect -7, KCNK3 block inactive, Kir21 inh -0.29, KCNK9 block inactive, KCNK9 block conf inactive, Kir21 sel inactive and HEK293 Tl ctr inactive.
For CNC(=O)CNC(=O)Nc1ccc(Cl)c(Cl)c1 the results were KCNQ1 block inactive, KCNQ1 pot inactive, hERG protect -4, KCNK3 block inactive, Kir21 inh 0.56 and KCNK9 block inactive.
Screening O=[N+]([O-])c1cc(Cl)ccc1N1CCN(c2cccc(C(F)(F)F)c2)CC1 returned KCNQ1 block inactive, KCNQ1 pot inactive, hERG protect -15, KCNK3 block inactive, Kir21 inh -0.7, KCNK9 block -12*, KCNK9 block conf 75%*, Kir21 sel inactive and HEK293 Tl ctr 51%*.
For c1ccc(Cn2nnnc2C(c2cccs2)N2CCc3ccccc3C2)cc1 (stereo unspecified) the results were KCNQ1 block inactive, KCNQ1 pot inactive, hERG protect -10, KCNK3 block inactive, Kir21 inh -0.34, KCNK9 block -12*, KCNK9 block conf inactive, Kir21 sel inactive and HEK293 Tl ctr 32%*.
